Source: publication PMC8637866 (RSC Chemical Biology, 2021)
pEC50: −log10 of the molar value. No end group written: not given here.

Legend:
[1] = test system: neg-HEK cells; assay: Flow cytometry binding of VHH–biotin–PTH conjugates to neg-HEK cells; conditions: for pEC50: read-out: Binding EC50, Neg-HEK, 1 h on ice, streptavidin–PE, flow cytometry (MFI), mean of three independent experiments
Summary of the method: (§1)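 Adherent cells were detached with trypsin, washed, resuspended in PBS, and stained for 1 h on ice with graded concentrations of biotin-labelled VHH–PTH1–11 conjugates. Cells were washed, stained with streptavidin–PE, and analysed by flow cytometry. Line 1 used PTHR1-6E-HEK cells (HEK293 expressing PTHR1 with the 6E tag in the extracellular domain); line 2 used parental HEK293 cells. Median fluorescence intensity was fitted to sigmoidal curves, with maximal staining expressed relative to the MHC-I conjugate; three independent experiments.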

[2] = test system: PTHR1-6E-HEK cells; assay: Flow cytometry binding of VHH–biotin–PTH conjugates to PTHR1-6E-HEK cells; design: species or system human
Summary of the method: as §1

[3] = test system: human PTHR1; assay: cAMP stimulation by PTH1–34 CLAMPs on receptor cells; format: cell-based; conditions: HEK293 cells (receptor cells) that express human PTHR1; Fig. 5 (legend: PTHR1-6E-HEK)
[4] = molecular target: T1, PTHR1-6E (Homo sapiens, UniProt Q03431, A83I/D81R/G76A/K80A/K82Q/P78E/R79L/S71Q/S73D/S75E/T74Q); assay: cAMP response; format: cell-based
T1 sequence (Q03431 23-593 S71Q/S73D/T74Q/S75E/G76A/P78E/R79L/K80A/D81R/K82Q/A83I limits assumed): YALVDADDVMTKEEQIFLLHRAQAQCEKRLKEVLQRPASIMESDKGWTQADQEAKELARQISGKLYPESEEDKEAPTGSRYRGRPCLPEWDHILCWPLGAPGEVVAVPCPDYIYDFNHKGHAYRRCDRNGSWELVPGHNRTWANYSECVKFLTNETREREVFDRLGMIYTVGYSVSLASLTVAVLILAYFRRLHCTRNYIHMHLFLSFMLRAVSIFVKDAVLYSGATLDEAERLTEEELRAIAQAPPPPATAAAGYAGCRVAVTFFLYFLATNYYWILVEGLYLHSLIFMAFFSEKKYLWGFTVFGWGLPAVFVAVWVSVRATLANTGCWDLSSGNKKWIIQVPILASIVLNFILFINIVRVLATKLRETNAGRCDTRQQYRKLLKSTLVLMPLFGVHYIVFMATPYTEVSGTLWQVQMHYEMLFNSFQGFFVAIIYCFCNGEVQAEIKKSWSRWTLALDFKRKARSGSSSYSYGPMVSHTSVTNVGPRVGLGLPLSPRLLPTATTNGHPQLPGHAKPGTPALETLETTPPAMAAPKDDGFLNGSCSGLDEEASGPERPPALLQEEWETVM
Summary of the method: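 HEK293 cells stably expressing PTHR1 carrying the 6E tag plus a cAMP-responsive luciferase (Glosensor) were treated with graded concentrations of VHH–PTH1–11 conjugates. cAMP was read as luminescence. EC50 came from a sigmoidal dose–response fit with variable slope, using replicate wells per experiment and three independent experiments.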

| Compound | cAMP stimulation compared with PTH1–34 (in words) [3] | pEC50 [1] | further results |
| --- | --- | --- | --- |
| VHH6E–PTH1–11: conjugate of VHH6E (binds UBC6E epitope tag), biotin and PTH1–11 (SVSEIQLMHNL; also: conjugated to VHH6E nanobody and biotin; UniProt P01270 32-42, looked up, fragment) | – | – | maximal staining (in words) ([1]; HEK-neg cells): a The maximal staining for VHH6E–PTH1–11 on HEK-neg cells was very weak, so binding EC50 values were not determined (ND).; staining signal compared with VHHMHC-I (in words) [2]: stronger signal than staining with VHHMHC-I |
| VHHGFP–PTH1–34: CLAMP of PTH1–34 conjugated to VHH that targets GFP (SVSEIQLMHNLGKHLNSMERVEWLRKKLQDVHNF; also: conjugated to anti-GFP VHH (with biotin); UniProt P01270 32-65, looked up, fragment) | performed similarly to PTH1–34 itself | – | – |
| CC[C@H](C)[C@H](NC(=O)[C@H](CCC(=O)O)NC(=O)[C@H](CO)NC(=O)[C@@H](NC(=O)[C@@H](N)CO)C(C)C)C(=O)N[C@@H](CCC(N)=O)C(=O)N[C@@H](CC(C)C)C(=O)N[C@@H](CCSC)C(=O)N[C@@H](Cc1c[nH]cn1)C(=O)N[C@@H](CC(N)=O)C(=O)N[C@@H](CC(C)C)C(=O)NCC(=O)N[C@@H](CCCCN)C(=O)N[C@@H](Cc1c[nH]cn1)C(=O)N[C@@H](CC(C)C)C(=O)N[C@@H](CC(N)=O)C(=O)N[C@@H](CO)C(=O)N[C@@H](CCSC)C(=O)N[C@@H](CCC(=O)O)C(=O)N[C@@H](CCCNC(=N)N)C(=O)N[C@H](C(=O)N[C@@H](CCC(=O)O)C(=O)N[C@@H](Cc1c[nH]c2ccccc12)C(=O)N[C@@H](CC(C)C)C(=O)N[C@@H](CCCNC(=N)N)C(=O)N[C@@H](CCCCN)C(=O)N[C@@H](CCCCN)C(=O)N[C@@H](CC(C)C)C(=O)N[C@@H](CCC(N)=O)C(=O)N[C@@H](CC(=O)O)C(=O)N[C@H](C(=O)N[C@@H](Cc1c[nH]cn1)C(=O)N[C@@H](CC(N)=O)C(=O)N[C@@H](Cc1ccccc1)C(=O)N[C@@H](CS)C(N)=O)C(C)C)C(C)C [PTH1–34, reference compound] | – | – | pEC50 [4]: 9.74 |
| VHHMHC-I–PTH1–11: conjugate of VHHMHC-I (targets human β2-microglobulin, previously Nb30), biotin and PTH1–11 (SVSEIQLMHNL; also: conjugated to anti-β2-microglobulin VHH and biotin; UniProt P01270 32-42, looked up, fragment) | – | 8.37 | stimulation of cAMP responses (in words) ([4]; PTHR1-6E-HEK cells, Fig. 2e and Table 1): essentially inactive in stimulating cAMP responses |
| VHHMHC-II–PTH1–34: CLAMP of PTH1–34 conjugated to VHH that targets murine MHC-II (SVSEIQLMHNLGKHLNSMERVEWLRKKLQDVHNF; Parathyroid hormone conjugated to anti-MHC-II VHH; UniProt P01270 32-65, looked up, fragment) | performed similarly to PTH1–34 itself | – | – |
| VHHa5b1–PTH1–11: conjugate of VHHα5β1 (targets integrin α5β1), biotin and PTH1–11 (SVSEIQLMHNL; also: conjugated to anti-integrin α5β1 VHH and biotin; UniProt P01270 32-42, looked up, fragment) | – | 8.52 | – |
